# Assay results: the EternaBench riboswitch data
# Tested on: MS2 coat protein
# Assay: apparent Kd, MS2 coat protein; higher = weaker binding; RNA-MaP array; FMN 200 µM where present
# Procedure, shortened: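 Binding was read on Illumina sequencing-chip clusters where stalled E. coli RNA polymerase had transcribed each design. A titration of SNAP-549-labelled MS2 coat protein began at 0.7 or 1.5 nM and doubled to 3 µM, once without ligand and once with constant ligand, in 100 mM Tris-HCl pH 7.5, 80 mM KCl, 4 mM MgCl2, BSA, DTT, yeast tRNA and Tween-20. The apparent Kd is the median of filtered per-cluster binding-curve fits, based on green signal normalised to red-channel RNA signal and control-cluster median Fmax.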
# [1] = designed as: OFF switch for flavin mononucleotide, no ligand
# [2] = ligand present: flavin mononucleotide, designed as: OFF switch for flavin mononucleotide
# [3] = designed as: ON switch for flavin mononucleotide, no ligand
# [4] = ligand present: flavin mononucleotide, designed as: ON switch for flavin mononucleotide
sequence,measurement,setting,value
AUGGGCUAAGGAUAUAGACGACGACACAUGAGGAUCACCCAUGUCAGUAAUGGGUCUUGGCUAGAAGGUAGAACCC,apparent Kd,[1],44.5 nM
same,apparent Kd,[2],72.7 nM
GUUAUAGGAGGAUAUACAUGAGGAUCACCCAUGUCUCACCCAUGGCAACGAACCUAUUGUAGAAGGCUUGAAGA,apparent Kd,[1],74.5 nM
same,apparent Kd,[2],182 nM
AACGAGCAAGAUUAUUAUGAAUAAACAUGAGGAUCACCCAUGUAGGAUAUGCAGUGGAAUACACUGCAGAAGGACAAAAGCUCG,apparent Kd,[1],6.49 nM
same,apparent Kd,[2],12.9 nM
GACUCGCGCACAGGAUAUCCACGGAGCGGACGUGGAGAAGGGUGACAUGAGGAUCACCCAUGUACGUGAGUCUAGAUCACUUCC,apparent Kd,[3],67.2 nM
same,apparent Kd,[4],25 nM
CCAGACGUAGGAUAUACAUUUGGGUAAUCCCGCGGAUAAUUACAUGAGGAUCACCCAUGUAGAAGGGCGGUAAA,apparent Kd,[1],38.7 nM
same,apparent Kd,[2],28 nM
AAUAUAAAGAGCUGGUAAACUCAAACAUGAGGAUCACCCAUGUAGGAUAUCAGCACGAUAAGUGCUGAGAAGGACAUCCAGCUC,apparent Kd,[1],15.9 nM
same,apparent Kd,[2],15.4 nM
AAAGACAGACAUGAGGAUCACCCAUGUUACGAAGAUAAUGGGAGAAGGGCGAUUGCAAAGCAAUCGCAGGAUAUUCAUAUUGUC,apparent Kd,[3],39.6 nM
same,apparent Kd,[4],10.8 nM
GCAACGCCUGACAUGAGGAUCACCCAUGUUAGAUUGUUAUGUCAGGAUAUUGUCUCGAAACGAGACGAGAAGGGAUAUGUUGCU,apparent Kd,[3],1110 nM
same,apparent Kd,[4],39 nM
GCCAUCAUAUGAGGAUAUGACACCGAAACGGUGUCAGAAGGCAUGUCGAUAGACAUGAGGAUCACCCAUGUAUAAAUGAUGGCA,apparent Kd,[3],780 nM
same,apparent Kd,[4],118 nM
AGUCCACAUGAGGAUCACCCAUGUGAGGAUAUCGAUGUCCCAGGGCGGGUGCGGGACUCGAGAAGGCACUAGGU,apparent Kd,[1],34.5 nM
same,apparent Kd,[2],110 nM
UAGAUGGGAGGAUAUGCAUAGAUACAGAUUCGUGUAGUGCUACAUGAGGAUCACCCAUGUAGAAGGCCCGUCUU,apparent Kd,[1],14.8 nM
same,apparent Kd,[2],37.6 nM
GGACGUCACAUUUACAUGAGGAUCACCCAUGUCUCUUGACAUGAGGAUAUGUAUACUAAUUGUAUACAGAAGGCAUGGACGUCC,apparent Kd,[3],1010 nM
same,apparent Kd,[4],168 nM
CCUCCACAUGAGGAUCACCCAUGUCAGGAUAUCGUGUGUGUUUUUUCGGUCUUUCGUGCGAGAAGGGACGUCUG,apparent Kd,[1],51.6 nM
same,apparent Kd,[2],52.3 nM
CUAUGACGAAUAGGAUAUUCGAUCAAAAGGAUAGAAGAAGGGUUACAUGAGGAUCACCCAUGUAUGCACAUGAGGAUCCCUUAG,apparent Kd,[1],193 nM
same,apparent Kd,[2],219 nM
CGGCGGAAAGGAUAUGCAUUAAUAUCAAAAUGUGGGCCACGACAUGAGGAUCACCCAUGUAGAAGGUUCAGCCG,apparent Kd,[1],16 nM
same,apparent Kd,[2],14.3 nM
CAGUACUGUCGAGAGGAUAUGCGGUGAUGGACAUGAGGAUCACCCAUGUUAGCGACAGCAUCACGGCAGAAGGCUCUACUGCUGC,apparent Kd,[3],47.9 nM
same,apparent Kd,[4],17.2 nM
ACUGUUUGAUUCCUCUUUUACAUGAGGAUCACCCAUGUUAUCGAGGAUAUGCAUUAGAGUGUUUAGCAGAAGGCGAUGUAAUUG,apparent Kd,[1],6.51 nM
same,apparent Kd,[2],20.8 nM
UUUAGUUGCGGGCAGGAUAUGUAUUAAAAUACAUGAGGAUCACCCAUGUGCGGGUGUAACACCCGACAGAAGGGCCAAUCGCGAC,apparent Kd,[3],388 nM
same,apparent Kd,[4],28.6 nM
CAGGAAAUAGAGGAUAUAGGAGUCGAUAGACUCCUAGAAGGCUAUACAUGAGGAUCACCCAUGUGUCCUACCUG,apparent Kd,[1],16.7 nM
same,apparent Kd,[2],43 nM
CCUAAGAAAGGAUAUACACCGGUGGGCCGCUGAAUUCAGCAACAUGAGGAUCACCCAUGUAGAAGGUUUAUGGG,apparent Kd,[1],75.2 nM
same,apparent Kd,[2],270 nM
ACCAAGCGAGGAUAUACUUAGAUUUUUUCGUUUAGUCUCGAACAUGAGGAUCACCCAUGUAGAAGGUGCUUCAC,apparent Kd,[1],47.8 nM
same,apparent Kd,[2],46.5 nM
UUUAUAAAUUAGAAGGCGGGAUGAAUUACAAUAGACAUGAGGAUCACCCAUGUGUAUUCAUGUCUUGAGGAUAUAGUCAUAUAU,apparent Kd,[3],271 nM
same,apparent Kd,[4],110 nM
GCAUGUUAUGUCAGGAUAUACCUAUGGAUACAUAGGUAGAAGGGACAUGAGGAUCACCCAUGUCCUAAUCAUGC,apparent Kd,[1],13.4 nM
same,apparent Kd,[2],16.7 nM
AGUUAAUAUCGAGGAUAUCCUCAUCUACAUGAGGAUCACCCAUGUAAGCAUGGAGAAGGCGAUAUUAACAGCAUGUUACAUGCA,apparent Kd,[3],112 nM
same,apparent Kd,[4],10.5 nM
GUGGUCAGACAUGAGGAUCACCCAUGUGGAAUAAAUAAGGGACAGGAUAUUCAAUAUAGGAUAUAGAAGAAGGGUUGGUUGGUG,apparent Kd,[3],96.1 nM
same,apparent Kd,[4],125 nM
UCGUGAAGGACAGGAUAUGGACAUGAGGAUCACCCAUGUACAUGGGAAUAUAUACUGCAUUUAUACUAGAAGGGUUACAUAAAU,apparent Kd,[1],12.8 nM
same,apparent Kd,[2],11.2 nM
GUACAGAGGGAGAAGGGCUAGGAGGUCCAGCUUAUGUGUGUUGCAACAUGAGGAUCACCCAUGUAGCAGGAUAUCCCUCGUACA,apparent Kd,[1],40.2 nM
same,apparent Kd,[2],257 nM
UUAAAUCAUGUAGGAUAUGCAUGGCGAAGCUACGCAGAAGGACAUGAGGAUCACCCAUGUUCUGGCUACCGAGUACGGUGGCAA,apparent Kd,[1],20.5 nM
same,apparent Kd,[2],81.2 nM
GCCUAGCUAGGAUAUACCCAGGGUUUGUUCUCUAACGACACACAUGAGGAUCACCCAUGUAGAAGGAGCCGGGA,apparent Kd,[1],47.2 nM
same,apparent Kd,[2],41.4 nM
GUGCGGUAGGAGAAGGACGGAGGCUUCUUUUCAUACAUGAGGAUCACCCAUGUAGGAUAUCCUACCUCACGCGGCCUACUUCUG,apparent Kd,[1],5.22 nM
same,apparent Kd,[2],5.06 nM
CCUAAGGAGACAGGAUAUAGCGUGGUGGCCGGGCUCCCACGGCGAGCGGCGCUAGAAGGGUCACUACAUGAGGAUCACCCAUGU,apparent Kd,[3],11.2 nM
same,apparent Kd,[4],11.6 nM
GUAGCUAUCGGAGGAUAUUCAUUAUACAUGAGGAUCACCCAUGUUAAAGUGGGAGAAGGCCGAUAGCUACAAGAGCGAAAGCUC,apparent Kd,[3],35.8 nM
same,apparent Kd,[4],8.13 nM
GCUGACGAUGUAGGAUAUCAGUAUAAUAAAUACUGAGAAGGACAUGAGGAUCACCCAUGUACUCAACGUCAGCAGAGGAAACUC,apparent Kd,[1],17.8 nM
same,apparent Kd,[2],22.5 nM
ACCUCGUACACAGGAUAUGAUUACUUGCAGCCUGCGUUGACAUGAGGAUCACCCAUGUGGACUGAUCAGAAGGGUGAACGGAAG,apparent Kd,[4],112 nM
GGGCUGGGAGGAUAUUCAUUGGGAAACAUGAGGAUCACCCAUGUGAUAUAAGGGAAAUCCGGAGAAGGCUCGGUUC,apparent Kd,[1],18.1 nM
same,apparent Kd,[2],18.8 nM
GUGUACAGAGGAUAUACAAGAGGAGUUACGAAAGUAACUUCACAUGAGGAUCACCCAUGUAGAAGGCUGUACAC,apparent Kd,[1],24.6 nM
same,apparent Kd,[2],39.5 nM
GGGAGACAUGAGGAUCACCCAUGUGAAAACGUGUGAGGAUAUGAAUGGAAACCAUACUGUUCAGAAGGCACUUGUC,apparent Kd,[3],89.7 nM
same,apparent Kd,[4],36.6 nM
CCGUUACAUGAGGAUCACCCAUGUGAGGAUAUCGGUGUGACUGGCAGCGUGCGGGACUCGAGAAGGCACUGGGC,apparent Kd,[1],71.2 nM
same,apparent Kd,[2],87.9 nM
GGAAAUCAUGUAGGAUAUGCAUGGCGAAGCUACGCAGAAGGACAUGAGGAUCACCCAUGUUAGAGCGUCCGAGAAAGGAUGCAA,apparent Kd,[1],43.2 nM
same,apparent Kd,[2],250 nM
UUCCUCUUUGUGAGGAUAUCGUCCGUUUUUUGUUACGAGAAGGCACAUGAGGAUCACCCAUGUUUUUUGUUUUU,apparent Kd,[1],20.4 nM
same,apparent Kd,[2],68.3 nM
GACUUGUCAGGAUAUCUUACAUAAACAUCGUAGUUACAAUUGGAGAAGGGACAUGAGGAUCACCCAUGUUUGCG,apparent Kd,[1],25.1 nM
same,apparent Kd,[2],29.3 nM
CCGCGACACGAAGGAUAUGUGGGUGGUAGUCUGUGCUCCGCCUACAUGAGGAUCACCCAUGUAUCACAGAAGGUCGGACGUCGA,apparent Kd,[3],26.7 nM
same,apparent Kd,[4],125 nM
UGGUUUGGGCUAGAUGCACAGACAUGAGGAUCACCCAUGUCUGAGGAUAUGCGUCAACAUAGGCAGCAGAAGGCAGACAUUCGC,apparent Kd,[1],16.8 nM
same,apparent Kd,[2],30.5 nM
CGCACUGAUAGAGGAUAUGUUUAACAUGAGGAUCACCCAUGUGUACAAGAAUCAAUAUUUAUCAAACAGAAGGCUAUUAGUGCG,apparent Kd,[1],5.06 nM
same,apparent Kd,[2],4.08 nM
GGUACCUUCACAGGAUAUGCUAUCCUUUGGGUAGCAGAAGGGUGAUACAUGAGGAUCACCCAUGUGGUGCCAGGGCGUGAGCCC,apparent Kd,[3],1090 nM
same,apparent Kd,[4],305 nM
GUAUGUAACAAGGAUAUGCCCUCGAUACGAUUUGCAGAAGGUGUUACAUGAGGAUCACCCAUGUGGCCUUGCAU,apparent Kd,[1],19.4 nM
same,apparent Kd,[2],74.9 nM
CAUUGCGAAGGAUAUACAUGAGGAUCACCCAUGUGUUUCCUCACGCACGGGAGUAGCGGUAGAAGGUCGCAGAA,apparent Kd,[1],14.7 nM
same,apparent Kd,[2],29.4 nM
AAGCCACAUGAGGAUCACCCAUGUCAGGAUAUCUCGAAAAGCAUAGAAAUAUGCGAAGAGAGAAGGGACUACUC,apparent Kd,[1],43.1 nM
same,apparent Kd,[2],67.7 nM
